Results: ChEMBL document CHEMBL1138854, “Synthesis and antitumor activity of guanylhydrazones from 6-(2,4-dichloro-5-nitrophenyl)imidazo[2,1-b]thiazoles and 6-pyridylimidazo[2,1-b]thiazoles(1)” (2006)
Activity calls are given as the source filed them. No cut-off for these calls is given here.

Experiments:
[1] = tested on: HL-60; experiment: Mitochondrial potential in HL60 cells assessed as decrease in ATP level at 0.5 uM; type: functional, cell-based; conditions: Homo sapiens
[2] = Antitumor activity against leukemia cell lines of the NCI60 panel; type: functional; conditions: Homo sapiens; for TGI: read-out: pTGI (converted)
Method in brief: (§1)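 Run by NCI in the 60-cell-line panel (details in Supporting Information). Highest concentration 10^-4 M unless noted (one case 10-2.6 M). Values expressed as -log molar concentration giving 50% growth inhibition (pGI50), total cytostasis (pTGI) or 50% cell kill (pLC50); only values >4.00 reported; mean graph midpoint is the calculated panel mean.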

[3] = tested on: NSCLC; experiment: Antitumor activity against NSCLC cell lines of the NCI60 panel; type: functional; conditions: Homo sapiens; for TGI: read-out: pTGI (converted); method in brief: as §1
[4] = Antitumor activity against colon cell lines of the NCI60 panel; type: functional; conditions: Homo sapiens; for TGI: read-out: pTGI (converted); method in brief: as §1
[5] = Antitumor activity against CNS cell lines of the NCI60 panel; type: functional; conditions: Homo sapiens; for TGI: read-out: pTGI (converted); method in brief: as §1
[6] = Antitumor activity against melanoma cell lines of the NCI60 panel; type: functional; conditions: Homo sapiens; for TGI: read-out: pTGI (converted); method in brief: as §1
[7] = Antitumor activity against ovarian cell lines of the NCI60 panel; type: functional; conditions: Homo sapiens; for TGI: read-out: pTGI (converted); method in brief: as §1
[8] = Antitumor activity against renal cell lines of the NCI60 panel; type: functional, Homo sapiens; conditions: Homo sapiens, renal; for TGI: read-out: pTGI (converted); method in brief: as §1
[9] = Antitumor activity against prostate cell lines of the NCI60 panel; type: functional; conditions: Homo sapiens; for TGI: read-out: pTGI (converted); method in brief: as §1
[10] = Antitumor activity against breast cell lines of the NCI60 panel; type: functional; conditions: Homo sapiens; for TGI: read-out: pTGI (converted); method in brief: as §1
[11] = target: T1, S-adenosylmethionine decarboxylase proenzyme (Homo sapiens) (UniProt P17707); experiment: Inhibition of SAMDC in HL60 cells by release of radioactive CO2 from [14C-carboxyl]S-adenosylmethionine; conditions: HL-60
T1 sequence (whole entry): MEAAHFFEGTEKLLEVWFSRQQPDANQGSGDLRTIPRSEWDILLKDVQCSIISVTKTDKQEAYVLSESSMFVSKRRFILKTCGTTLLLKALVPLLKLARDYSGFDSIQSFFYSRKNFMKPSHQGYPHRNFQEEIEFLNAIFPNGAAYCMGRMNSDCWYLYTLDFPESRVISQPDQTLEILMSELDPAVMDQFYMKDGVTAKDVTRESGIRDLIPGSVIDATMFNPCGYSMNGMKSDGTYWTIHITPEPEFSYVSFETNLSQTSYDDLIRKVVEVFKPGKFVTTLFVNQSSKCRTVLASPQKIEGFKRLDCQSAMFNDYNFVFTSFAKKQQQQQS

| Compound | GI50 [2] | TGI [2] | GI50 [3] | TGI [3] | GI50 [4] | TGI [4] | GI50 [5] | TGI [5] | GI50 [6] | TGI [6] | GI50 [7] | TGI [7] | GI50 [8] | TGI [8] | GI50 [9] | TGI [9] | GI50 [10] | TGI [10] | further results |
| --- | --- | --- | --- | --- | --- | --- | --- | --- | --- | --- | --- | --- | --- | --- | --- | --- | --- | --- | --- |
| CCCc1cn2c(/C=N/NC(=N)N)c(-c3cc([N+](=O)[O-])c(Cl)cc3Cl)nc2s1 | 0.724 µM | 1.95 µM | 1.74 µM | 3.24 µM | 1.48 µM | 2.75 µM | 1.66 µM | 3.09 µM | 1.66 µM | 3.09 µM | 1.62 µM | 3.02 µM | 1.66 µM | 3.09 µM | 1.74 µM | 3.39 µM | 1.74 µM | 3.47 µM | Activity [1]: inactive; Activity [11]: inactive |
| N=C(N)N/N=C/c1c(-c2cc([N+](=O)[O-])c(Cl)cc2Cl)nc2sccn12 | 1.45 µM | 4.27 µM | 1.78 µM | 3.47 µM | 1.02 µM | 2.14 µM | 1.55 µM | 3.47 µM | 1.58 µM | 3.02 µM | 1.86 µM | 3.55 µM | 2 µM | – | 2.09 µM | – | 2.82 µM | 6.03 µM | – |
| Cc1cn2c(/C=N/NC(=N)N)c(-c3ccccn3)nc2s1 | 3.63 µM | – | 10.2 µM | 32.4 µM | 8.13 µM | 29.5 µM | 8.13 µM | 26.9 µM | 9.77 µM | 28.8 µM | 17.4 µM | 63.1 µM | 7.94 µM | – | 7.94 µM | 39.8 µM | 8.91 µM | 37.2 µM | – |
| N=C(N)N/N=C/c1c(-c2cccnc2)nc2sc(Cl)cn12 | 13.8 µM | 42.7 µM | 20 µM | 41.7 µM | 8.51 µM | 21.9 µM | 15.1 µM | 31.6 µM | 18.2 µM | 36.3 µM | 15.5 µM | 36.3 µM | 18.2 µM | 35.5 µM | 15.1 µM | 28.2 µM | 16.6 µM | 46.8 µM | – |
| N=C(N)N/N=C/c1c(-c2cc([N+](=O)[O-])c(Cl)cc2Cl)nc2n1CCS2 | 0.339 µM | 3.16 µM | 1.15 µM | 2.57 µM | 0.447 µM | 2.19 µM | 0.302 µM | 9.55 µM | 0.759 µM | 2.51 µM | 1.32 µM | 2.82 µM | 1.17 µM | 2.88 µM | 0.813 µM | 3.09 µM | 0.617 µM | 10.5 µM | – |
| Cc1cn2c(/C=N/NC(=N)N)c(-c3ccncc3)nc2s1 | 9.77 µM | 28.2 µM | 16.6 µM | 33.1 µM | 15.8 µM | 34.7 µM | 16.2 µM | 30.9 µM | 19.5 µM | 39.8 µM | 16.6 µM | 34.7 µM | 23.4 µM | 42.7 µM | 17.4 µM | 32.4 µM | 34.7 µM | 47.9 µM | – |
| N=C(N)N/N=C/c1c(-c2cc([N+](=O)[O-])c(Cl)cc2Cl)nc2sc(Cl)cn12 | 3.55 µM | 44.7 µM | 22.9 µM | 72.4 µM | 5.75 µM | 50.1 µM | 10.7 µM | 64.6 µM | 11.2 µM | 53.7 µM | 19.5 µM | 66.1 µM | 29.5 µM | 81.3 µM | 19.1 µM | 93.3 µM | 10.5 µM | 38.9 µM | – |
| Cc1cn2c(/C=N/NC(=N)N)c(-c3cc([N+](=O)[O-])c(Cl)cc3Cl)nc2s1 | 1.62 µM | – | 2.51 µM | 19.5 µM | 0.661 µM | 49 µM | 2.14 µM | – | 2.29 µM | – | 2.09 µM | 19.5 µM | 2.09 µM | 11.7 µM | – | 2.34 µM | 4.17 µM | – | LC50 ([8]; read-out: Log LC50 (converted)): 60.3 µM |
